# Screens (PubChem)
# HNF4A DNA FP = change in binding of human HNF4A to DNA, primary screen, biochemical, fluorescence polarization, FITC-DNA | Hepatocyte nuclear factor 4-alpha (Homo sapiens), P41235 | 1 h | activity change, % at 10 µM | hit rate 0.3% among 360,000; in the data active = activity change above about 30%, passing the limit was not always enough
# UBC9 SUMO inh = inhibitors of in vitro SUMOylation cascade, primary screen, biochemical, HTRF, uHTS; HTRF SUMOylation assay, SAE1/SAE2 + UBC9; SUMO-conjugating enzyme UBC9 (Homo sapiens), P63279; hit rate 0.36% among 290,000; inhibition, % at 35 µM; in the data active = inhibition above about 50%, passing the limit was not always enough
# Target sequence (P63279 whole entry, looked up): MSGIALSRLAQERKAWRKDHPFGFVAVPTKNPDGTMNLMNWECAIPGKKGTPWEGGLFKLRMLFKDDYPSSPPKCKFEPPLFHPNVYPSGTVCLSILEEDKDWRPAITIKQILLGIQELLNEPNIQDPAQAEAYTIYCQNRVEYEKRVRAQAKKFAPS
# SENP1 inh = human SENP1 catalytic domain inhibitors, primary screen, biochemical, FRET, uHTS; Sentrin-specific protease 1 (Homo sapiens), Q9P0U3; recombinant SENP1 catalytic domain, CyPet-SUMO1-YPet FRET cleavage; inhibition, % at 10 µM; hit rate 0.21% among 360,000;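 active = inhibition at least 30% at 10 µM, raw YFP signal under a set limit, fluorescence ratio 0.5 to 1.5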;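 note: 0% = enzyme with DMSO and 100% = no enzyme wells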
#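 Assay system – human recombinant His6-tagged SENP1 catalytic domain enzyme · Input – SENP1 enzyme, 20 pM final · Buffer or medium – Tris pH 8 buffer plus EDTA, NaCl, BME, BSA, NP40, catalase · Schedule – 50 min reaction at room temperature · Technique – FRET read of cyan and yellow fluorescence · Control set – no-enzyme wells low, DMSO-plus-enzyme wells high control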
# Rpn11 block = Rpn11 (PSMD14) deubiquitinase inhibitors, primary screen, biochemical, fluorescence polarization, uHTS; 26S proteasome non-ATPase regulatory subunit 14 (Homo sapiens), O00487; human 26S proteasome, Ub4-pepOG fluorescence polarization; 20S core pre-blocked with epoxomicin; calls only at 20 µM; hit rate 0.59% among 360,000; AID 588493, 2011;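 active = inhibition at 20 µM, scaled to each plate's controls, above about 33%, limit read from the data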
# CSN deneddyl inh = inhibitors of CSN-mediated cullin deneddylation, primary screen, biochemical, fluorescence polarization, uHTS. COP9 signalosome complex subunit 5 (Homo sapiens), Q92905. Purified CSN, SCF-Nedd8-OG deneddylation. inhibition, % at 12.5 µM. hit rate 0.38% among 360,000;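 active = pattern-corrected inhibition above about 35%, with an unprinted fluorescence ratio check between 0.5 and 1.5, limit read from the data, passing the limit was not always enough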;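 note: 0% = enzyme with substrate and 100% = substrate without enzyme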
# Target sequence (Q92905 whole entry, looked up, one chain of several): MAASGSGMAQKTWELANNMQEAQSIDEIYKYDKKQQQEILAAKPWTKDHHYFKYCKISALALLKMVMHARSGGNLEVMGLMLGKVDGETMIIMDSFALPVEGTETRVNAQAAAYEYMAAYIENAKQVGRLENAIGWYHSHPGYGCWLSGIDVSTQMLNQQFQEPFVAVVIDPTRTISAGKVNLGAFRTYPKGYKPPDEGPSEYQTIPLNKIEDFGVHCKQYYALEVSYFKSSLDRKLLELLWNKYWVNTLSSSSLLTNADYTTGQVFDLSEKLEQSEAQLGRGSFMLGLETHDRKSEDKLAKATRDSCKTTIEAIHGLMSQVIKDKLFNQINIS
#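 Material: human Csn5 produced in HEK293T cells; Input: enzyme 0.24 nM; Reagent: SCFSkp2-Nedd8OG substrate at 10 nM final; Dosing: 12.5 µM compound; Incubation: 90 min reaction at room temperature; Detection: fluorescence polarization of the substrate; Evaluation: % inhibition of substrate cleavage by Csn5; Control set: substrate-only high control, full reaction low control.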
# TPT1 inh = Candida albicans TPT1 enzyme inhibitors, primary screen, biochemical, fluorescence polarization | tRNA 2'-phosphotransferase TPT1 (Candida albicans SC5314) | recombinant caTPT1, FP RNA substrate dephosphorylation | inhibition, % at 5 µM | hit rate 0.81% among 300,000;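 active = inhibition above the mean of all tested compounds plus 3 SD, set per screening campaign, cut at about 24% in these data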;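 note: plate controls were DMSO alone for no effect and ferristatin control at 100 nM for full effect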
# SENP1 inh conf = human SENP1 catalytic domain inhibitors, confirmation, biochemical, FRET endpoint, single concentration; shares compounds with SENP1 inh; recombinant SENP1, CyPet-SUMO1-YPet FRET cleavage; inhibition, % at 10 µM; hit rate 34% among 520; AID 651678, 2012; in the data active = inhibition mostly above about 35%, no sharp cut-off; inactive = mostly below about 32%;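 note: 0% = enzyme with DMSO and 100% = no enzyme control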
# SENP1 kinetic = human SENP1 catalytic domain inhibitors, confirmation, biochemical, kinetic FRET, single concentration; shares compounds with SENP1 inh; recombinant SENP1, CyPet-SUMO1-YPet FRET kinetic cleavage; inhibition, % at 10 µM; hit rate 26% among 520; in the data active = inhibition mostly above about 32%, no sharp cut-off; inactive = mostly below about 29%;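 note: 0% = DMSO with enzyme and 100% = no enzyme substrate only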
# CSN5 deneddyl = Csn5 deneddylation inhibitors, confirmation, biochemical, fluorescence polarization, single concentration, SCF-Nedd8OG substrate | hit rate 62% among 540 | Csn5 deneddylation of SCF-Nedd8OG, 90 min | shares compounds with CSN deneddyl inh | inhibition, % at 16.6 µM | AID 720654, 2013; in the data active = inhibition above about 50%;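 note: 0% = DMSO with enzyme and 100% = no enzyme wells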
# MMP2 cntr CSN = MMP-2 protease inhibition counter-screen, confirmation, counter-screen for CSN deneddylation inhibitor project, biochemical, fluorescence, single concentration; inhibition, % at 16.6 µM; AID 720655, 2013; shares compounds with CSN deneddyl inh; hit rate 33% among 540; recombinant MMP-2, FRET substrate fluorescence, 60 min;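 active = corrected plate-normalized z-score of 5 or more, or -5 or less, or inhibition of 15% or more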;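 note: plate controls were DMSO wells with enzyme for no effect and buffer wells lacking MMP-2 for full effect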
# Thrombin counter = thrombin (bovine) inhibition, counter-screen for CSN hits | shares compounds with CSN deneddyl inh | bovine thrombin cleavage of Ub4-pepOG, fluorescence polarization | inhibition, % at 16.6 µM | hit rate 49% among 540;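 active = inhibition at or above a set limit, with a fluorescence interference ratio between 0.5 and a set maximum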
# HNF4A confirm = change in HNF4A binding to DNA, retest, confirmation, biochemical, fluorescence polarization, FITC-DNA; hit rate 99% among 210; shares compounds with HNF4A DNA FP; activity change, % at 12.5 µM; 1 h; AID 1224897, 2016; call rule not given here
# Active calls of the source: *; i = inactive; · = not tested or not shown. Compounds with a hit are over-represented: about 1.8% of the library has one in this group of screens.
SMILES,HNF4A DNA FP,UBC9 SUMO inh,SENP1 inh,Rpn11 block,CSN deneddyl inh,TPT1 inh,SENP1 inh conf,SENP1 kinetic,others
C1CCN(CC2CCCCN2)CC1 (stereo not given),6,·,45*,i,-5,·,-2,1,
CC1=C(C(N)=O)S(=O)(=O)c2ccccc21,-5,11,47*,i,1,-12,47*,37,
COc1ccc(C2=NN(C(=O)c3cccc([N+](=O)[O-])c3)C(c3cccc([N+](=O)[O-])c3)C2)cc1 (stereo not given),1,6,2,i,2,1,·,·,
CCN(CC)C(=O)Cn1cc(C(=O)C(=O)N2CCN(C)CC2)c2ccccc21,0,14,-5,i,5,-3,·,·,
Cc1c(NN=C(C#N)C#N)c(=O)n(-c2ccccc2)n1C,-3,4,46*,i,-1,-24,14,18,
CCOc1cc(/C=C2\SC(=S)N(NS(=O)(=O)c3ccccc3)C2=O)ccc1O,15,3,82*,·,33,13,124*,70*,
CCCN(CC1CC1)C(=S)Nc1ccc(C(C)=O)cc1,1,-1,1,i,-4,0,·,·,
O=C(O)c1cc(-c2ccc(/C=C3\NC(=O)N(c4ccc(Cl)cc4)C3=O)o2)ccc1Cl,-35,43,-26,i,40*,3,·,·,CSN5 deneddyl=26;MMP2 cntr CSN=18*;Thrombin counter=10
CN1C(=O)[C@H]2[C@@H](c3ccc(C(F)(F)F)cc3)N[C@]3(CCCN(Cc4ccc(Cl)cc4)C3=O)[C@H]2C1=O,-1,·,1,i,1,·,·,·,
N#Cc1ccc(C(C(=O)NC2CCCCC2)n2c(=O)c(-c3ccco3)nc3ccccc32)cc1 (stereo not given),19,·,-33,·,13,·,·,·,
Cc1cc(C)c2cc(C#N)c(SCC(=O)Nc3cc(C)on3)nc2c1,2,3,50*,i,4,2,-14,6,
O=c1oc(-c2cccs2)nc2sc3c(c12)CCCC3,5,26,-73,i,-1,1,·,·,
CCSc1ncc(Cl)c(C(=O)Nc2sc3c(c2C(=O)NCc2cccnc2)CCCC3)n1,51*,23,41*,·,6,-2,62*,44*,HNF4A confirm=49*
COc1ccc2c(Cl)c(C(=O)N/N=C/c3ccc4c(c3)OCO4)sc2c1,-9,5,0,i,7,2,·,·,
